Source: ChEMBL document CHEMBL1142705, “Rational design, synthesis, and structure-activity relationships of aryltriazoles as novel corticotropin-releasing factor-1 receptor antagonists” (J Med Chem, 2005)
pKi: −log10 of the molar value. Blank lines part the entries; values can stand above or below the molecule they belong to.

Legend:
[1] = target: T1, Corticotropin-releasing factor receptor 1 (Homo sapiens, UniProt P34998); experiment: Inhibition of [125I][Tyr0]-sauvagine binding to human Corticotropin releasing factor receptor 1 expressed in mouse fibroblast Ltk- cells; assay type: cell-based
T1 sequence (P34998 whole entry): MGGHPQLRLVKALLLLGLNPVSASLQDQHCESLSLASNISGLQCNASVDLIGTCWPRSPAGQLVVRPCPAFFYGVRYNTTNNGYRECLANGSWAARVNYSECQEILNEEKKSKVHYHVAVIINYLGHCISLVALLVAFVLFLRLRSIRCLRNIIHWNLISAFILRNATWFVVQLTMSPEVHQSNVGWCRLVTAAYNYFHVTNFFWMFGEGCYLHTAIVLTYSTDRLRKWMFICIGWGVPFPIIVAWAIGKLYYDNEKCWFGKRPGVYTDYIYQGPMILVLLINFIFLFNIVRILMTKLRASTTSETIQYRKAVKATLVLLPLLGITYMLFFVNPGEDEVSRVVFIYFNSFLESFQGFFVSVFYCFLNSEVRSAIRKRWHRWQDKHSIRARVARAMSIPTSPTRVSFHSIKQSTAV

[2] = target: Corticotropin releasing factor receptor (Rattus norvegicus, UniProt P47866+P35353); experiment: Inhibition of corticotropin releasing factor stimulated cAMP production in rat pituitary assay; assay type: functional, tissue-based, Pituitary gland
[3] = target: T2, Corticotropin-releasing factor receptor 2 (Homo sapiens, UniProt Q13324); experiment: Binding affinity for human Corticotropin releasing factor receptor 2
T2 sequence (Q13324 whole entry): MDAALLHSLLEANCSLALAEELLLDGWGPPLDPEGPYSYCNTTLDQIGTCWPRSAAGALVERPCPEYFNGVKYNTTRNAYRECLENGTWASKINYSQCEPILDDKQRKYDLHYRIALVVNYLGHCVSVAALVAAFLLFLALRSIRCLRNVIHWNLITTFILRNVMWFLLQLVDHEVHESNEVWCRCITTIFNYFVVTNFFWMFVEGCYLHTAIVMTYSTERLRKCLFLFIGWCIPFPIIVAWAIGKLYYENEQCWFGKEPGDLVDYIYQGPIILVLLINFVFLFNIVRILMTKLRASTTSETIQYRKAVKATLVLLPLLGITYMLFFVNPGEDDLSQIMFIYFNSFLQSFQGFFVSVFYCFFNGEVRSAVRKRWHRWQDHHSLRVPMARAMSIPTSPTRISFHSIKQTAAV

[4] = Ratio of compound concentration in brain to that of plasma of rats upon intravenous administration of 1 mg/kg; assay type: ADME, organism-based; design: dose 1 mg/kg, route intravenous; settings: rat
In short: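 Male Sprague-Dawley rats, 3 per time point, received 1 mg/kg iv by tail vein at 2 mL/kg in filtered purified water. Terminal blood and brain were taken at set times for composite sampling. Plasma was acetonitrile-precipitated and half-brains were homogenized in 50:50 acetonitrile/water, then measured by LC-MS/MS (LLOQ 5 ng/mL plasma, 0.5 ng/g brain). Ratio = brain AUC / plasma AUC, noncompartmental.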

[5] = Peak plasma concentration upon oral administration of 2 mg/kg to rats; assay type: ADME, organism-based; design: dose 2 mg/kg, route oral; settings: rat
In short: (§1)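 Male Sprague-Dawley rats were dosed at 1 mg/kg iv via the tail vein and at 2 mg/kg by oral gavage, n = 3 per time point. The dosing solution was in purified water at 2 mL/kg. Terminal plasma was sampled at set times (composite design), acetonitrile-precipitated and analysed by LC-MS/MS (LLOQ 5 ng/mL). Parameters came from noncompartmental analysis.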

[6] = Area under concentration time curve upon oral administration of 2 mg/kg to rats; assay type: ADME, organism-based; design: dose 2 mg/kg, route oral; settings: rat, in vivo; in short: as §1
[7] = Time to attain peak plasma concentration upon oral administration of 2 mg/kg to rats; assay type: ADME, organism-based; design: dose 2 mg/kg, route oral; settings: rat; in short: as §1
[8] = Plasma half life in rats upon intravenous administration of 1 mg/kg; assay type: ADME, organism-based; design: dose 1 mg/kg, route intravenous; settings: rat; in short: as §1
[9] = Volume of distribution in rats upon intravenous administration of 1 mg/kg; assay type: ADME, organism-based; design: dose 1 mg/kg, route intravenous; settings: rat, in vivo, read-out: V; in short: as §1
[10] = Clearance of compound in rats upon intravenous administration of 1 mg/kg; assay type: ADME, organism-based; design: dose 1 mg/kg, route intravenous; settings: rat, in vivo; in short: as §1
[11] = Bioavailability upon 2 mg/kg oral administration to rats; assay type: ADME, organism-based; settings: rat, in vivo; in short: as §1

SMILES: CCCC(c1ccccc1)N(CCC)c1nc(-c2ccc(OC)cc2C)n(C)n1 (configuration not stated)
pKi [1]: 7.21

SMILES: CCC(c1ccccc1)N(CC)c1nc(-c2ccc(Cl)cc2OC)n(C)n1 (configuration not stated)
pKi [1]: 6.82

SMILES: CCCCC(CC)N(CC1CC1)c1nc(-c2ccc(Cl)cc2OC)n(C)n1 (configuration not stated)
pKi [1]: 6.36

SMILES: CCCCC(CC)N(CCOC)c1nc(-c2ccc(Cl)cc2OC)n(C)n1 (configuration not stated)
pKi [1]: 6.55

SMILES: CCCN(c1nc(-c2ccc(Cl)cc2OC)n(C)n1)C(C(C)C)C(C)C
pKi [1]: 6.04

SMILES: CCCC(c1ccccc1)N(CCC)c1nc(-c2ccc(OC)cc2OC)n(C)n1 (configuration not stated)
pKi [1]: 6.92

SMILES: CCCN(CCC)c1nc(-c2ccc(Cl)cc2OC)n(C)n1
pKi [1]: < 5.00

SMILES: CCCC(c1ccccc1)N(CCC)c1nc(-c2cc(OC)c(OC)cc2Cl)n(C)n1 (configuration not stated)
pKi [1]: 7.08

SMILES: CCCN(c1nc(-c2ccc(Cl)cc2OC)n(C)n1)[C@H](CC)c1ccc(C(F)(F)F)cc1
pKi [1]: 6.37

SMILES: CCC[C@H](c1ccccc1)N(CCC)c1nc(-c2ccc(OC)cc2C)n(C)n1
pKi [1]: 6.42

SMILES: CCCC[C@H](c1ccccc1)N(CCC)c1nc(-c2ccc(OC)cc2C)n(C)n1
pKi [1]: 6.46

SMILES: CCCN(c1nc(-c2ccc(OC)cc2C)n(C)n1)[C@@H](CC)c1ccc(C(F)(F)F)cc1.Cl
IC50 [2]: 270 nM

SMILES: CCCN(c1nc(-c2ccc(Cl)cc2Cl)nn1C)C(C1CC1)C1CC1
pKi [1]: < 5.00

SMILES: CCCCC(CC)N(CCC)c1nc(-c2ccc(Cl)cc2OC)n(C)n1 (configuration not stated)
pKi [1]: 7.34

SMILES: CCCN(c1nc(-c2ccc(Cl)cc2OC)n(C)n1)C(C)CC (configuration not stated)
pKi [1]: 6.16

SMILES: CCCN(CCC)c1nc(-c2ccc(Cl)cc2Cl)n(C)n1
pKi [1]: 5.47

The remaining molecules from weak to strong by pKi [1], led by results:

pKi [1]: 7.34
SMILES: CCCC[C@H](c1ccc(F)cc1)N(CCC)c1nc(-c2ccc(Cl)cc2OC)n(C)n1

pKi [1]: 7.55
SMILES: CCCN(c1nc(-c2ccc(Cl)cc2OC)n(C)n1)C(C1CC1)C1CC1

pKi [1]: 7.59
SMILES: CCCN(c1nc(-c2ccc(Cl)cc2OC)n(C)n1)C(CC)c1ccccc1 (configuration not stated)

pKi [1]: 7.62
SMILES: CCCCC(c1ccc(F)cc1)N(CCC)c1nc(-c2ccc(OC)cc2OC)n(C)n1 (configuration not stated)

pKi [1]: 7.66
IC50 [2]: 240 nM
SMILES: CCC[C@@H](c1ccccc1)N(CCC)c1nc(-c2ccc(OC)cc2OC)n(C)n1.Cl

pKi [1]: 7.79
IC50 [2]: 240 nM
SMILES: CCC[C@@H](c1ccccc1)N(CCC)c1nc(-c2cc(OC)c(OC)cc2Cl)n(C)n1.Cl

pKi [1]: 7.85
SMILES: CCCC(c1ccccc1)N(CCC)c1nc(-c2ccc(Cl)cc2OC)n(C)n1 (configuration not stated)

pKi [1]: 7.92
SMILES: CCCN(c1nc(-c2ccc(Cl)cc2OC)n(C)n1)C(CC)c1ccc(C(F)(F)F)cc1 (configuration not stated)

pKi [1]: 8.04
IC50 [2]: 90 nM
pKi [3]: < 5.00
SMILES: CCCN(c1nc(-c2ccc(Cl)cc2Cl)n(C)n1)C(C1CC1)C1CC1

pKi [1]: 8.05
IC50 [2]: 120 nM
SMILES: CCC[C@@H](c1ccccc1)N(CCC)c1nc(-c2ccc(OC)cc2C)n(C)n1.Cl

Ratio [4]: 20%
Cmax [5]: 290 ng/mL
AUC [6]: 1010 ng·h/mL
pKi [1]: 8.14
Tmax [7]: 0.5 h
half-life [8]: 3.3 h
Vd [9]: 7.8 L/kg
clearance [10]: 27.7 mL/min/kg
bioavailability [11]: 84%
SMILES: CCCCC(c1ccc(F)cc1)N(CCC)c1nc(-c2ccc(Cl)cc2OC)n(C)n1 (configuration not stated)

pKi [1]: 8.16
SMILES: CCCCC(c1ccccc1)N(CCC)c1nc(-c2ccc(OC)cc2C)n(C)n1 (configuration not stated)

pKi [1]: 8.20
IC50 [2]: 91 nM
SMILES: CCC[C@@H](c1ccccc1)N(CCC)c1nc(-c2ccc(Cl)cc2OC)n(C)n1.Cl

pKi [1]: 8.24
IC50 [2]: 92 nM
SMILES: CCCC[C@@H](c1ccccc1)N(CCC)c1nc(-c2ccc(OC)cc2C)n(C)n1.Cl

pKi [1]: 8.28
IC50 [2]: 120 nM
SMILES: CCCN(c1nc(-c2ccc(Cl)cc2OC)n(C)n1)[C@@H](CC)c1ccc(C(F)(F)F)cc1.Cl

pKi [1]: 8.40
IC50 [2]: 56 nM
SMILES: CCCC[C@@H](c1ccccc1)N(CCC)c1nc(-c2ccc(Cl)cc2OC)n(C)n1.Cl

pKi [1]: 8.57
IC50 [2]: 49 nM
SMILES: CCCC[C@@H](c1ccc(F)cc1)N(CCC)c1nc(-c2ccc(Cl)cc2OC)n(C)n1.Cl

pKi [1]: 8.70
SMILES: CCCN(CC1CC1)c1nc(C)nc(Nc2c(Cl)cc(Cl)cc2Cl)c1Cl
